Measurements reported in ChEMBL document CHEMBL1127300, “Identification, synthesis, and characterization of a unique class of N-methyl-D-aspartate antagonists. The 6,11-ethanobenzo[b]quinolizinium cation” (J Med Chem, 1994).
Where a name gives a salt, the structure may show the parent alone.

Assays:
Glutamate NMDA receptor [1] = experiment: Binding affinity was determined towards NMDA receptor using [3H]thienylcyclidine as radioligand; type: protein-complex assay
Summary of the method: (§1)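 Rat (male Sprague–Dawley) whole-brain membranes, washed three times in 50 mM Tris-HCl pH 7.7 and resuspended in 5 mM Tris-HCl at 0.5 mg protein/tube. About 1 nM [3H]TCP final with varied test concentrations. 25 min at room temperature. Nonspecific binding defined with 100 μM PCP. Filtration on PEI-soaked glass-fibre filters and scintillation counting.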

Mus musculus [2] = species on record: Mus musculus; experiment: In vitro for neuroprotective efficacy to protect cultured cortical neurons from an excitotoxic exposure to NMDA receptor.; type: functional
Mus musculus [3] = species on record: Mus musculus; experiment: In vitro neuroprotective efficacy determined to protect cultured mouse cortical neurons from an excitotoxic exposure to NMDA; type: functional
[4] = Ratio between closed channel blockade to open channel blockade; type: functional
Summary of the method: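 Whole-cell voltage clamp at −60 mV, room temperature (ca. 23 °C), in day-13 mouse cortical neurons; 100 μM NMDA. Open-channel block: NMDA with compound for 300 s; current at 300 s normalized to peak, % inhibition vs controls. Closed-channel block: 30 min with compound plus 10 μM 7-chlorokynurenate without NMDA, 1–2 min wash, then NMDA response vs two baseline responses. IC50 from Hill-type fit.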

Mus musculus [5] = species on record: Mus musculus; experiment: Electrophysiological responses in open channel block to NMDA were recorded in 13-day old mouse cortical neuronal cultures.; type: functional
[6] = biological target: D(1A) dopamine receptor (Mus musculus) (UniProt Q61616); experiment: Percent inhibition of radioligand [3H]SCH-23390 binding to dopamine receptor D1 at 10 uM concentration
[7] = biological target: Alpha-1 adrenergic receptor (Mus musculus) (UniProt P97714+P97717+P97718); experiment: Percent inhibition of radioligand [3H]prazosin binding to alpha-1 receptor at 10 uM concentration; type: protein assay
[8] = biological target: Histamine H1 receptor (Mus musculus) (UniProt P70174); experiment: Percent inhibition of radioligand [3H]pyrilamine binding to H1 receptor at 10 uM concentration
[9] = Percent inhibition of […] binding to GABA-A benzodiazepine receptor at 10 uM
[10] = biological target: Beta-adrenergic receptor (Mus musculus) (UniProt P34971+P18762+P25962); experiment: Percent inhibition of radioligand [3H]DHAP binding to beta receptor at 10 uM concentration; type: protein assay
[11] = Percent inhibition of radioligand [3H]NECA binding to A1,A2 receptor at 10 uM concentration
[12] = biological target: Muscarinic acetylcholine receptor (Mus musculus) (UniProt Q920H4+Q9ERZ4+P12657+P32211+Q9ERZ3); experiment: Percent inhibition of radioligand [3H]QNB binding to muscarinic receptor at 10 uM concentration; type: protein assay
[13] = biological target: D(2) dopamine receptor (Mus musculus) (UniProt P61168); experiment: Percent inhibition of radioligand [3H]raclopride binding to D2 receptor at 10 uM concentration
[14] = biological target: Alpha-2 adrenergic receptor (Mus musculus) (UniProt P30545+Q01338+Q01337); experiment: Percent inhibition of radioligand [3H]rauwolscine binding to alpha-2 receptor at 10 uM concentration; type: protein assay
[15] = biological target: Sigma non-opioid intracellular receptor 1 (Mus musculus) (UniProt O55242); experiment: Percent inhibition of radioligand [3H]DTG binding to sigma receptor at 10 uM concentration
[16] = biological target: Opioid receptor (Mus musculus) (UniProt P42866+P32300+P33534); experiment: Percent inhibition of radioligand [3H]-naxalone binding to opiate receptor at 10 uM concentration; type: protein assay
Mus musculus [17] = species on record: Mus musculus; experiment: Percent inhibition of radioligand [3H]-LSD binding to 5-HT receptor at 10 uM concentration
Glutamate NMDA receptor [18] = experiment: Binding affinity was determined towards NMDA receptor using [3H]TCP as radioligand in rat
Summary of the method: as §1, with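 “counting. Ki from EBDA/LIGAND; mean ± SEM of ≥3 determinations in triplicate.” for “counting.”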

Mus musculus [19] = species on record: Mus musculus; experiment: Electrophysiological responses in closed channel block to NMDA were recorded in 13-day old mouse cortical neuronal cultures.; type: functional
[20] = biological target: D(1A) dopamine receptor (Mus musculus) (UniProt Q61616); experiment: Percent inhibition of radioligand [3H]SCH-23,390 binding to dopamine receptor D1 at 10 uM concentration

Alpha-1 adrenergic receptor (Mus musculus), sequence (P97714 whole entry, looked up): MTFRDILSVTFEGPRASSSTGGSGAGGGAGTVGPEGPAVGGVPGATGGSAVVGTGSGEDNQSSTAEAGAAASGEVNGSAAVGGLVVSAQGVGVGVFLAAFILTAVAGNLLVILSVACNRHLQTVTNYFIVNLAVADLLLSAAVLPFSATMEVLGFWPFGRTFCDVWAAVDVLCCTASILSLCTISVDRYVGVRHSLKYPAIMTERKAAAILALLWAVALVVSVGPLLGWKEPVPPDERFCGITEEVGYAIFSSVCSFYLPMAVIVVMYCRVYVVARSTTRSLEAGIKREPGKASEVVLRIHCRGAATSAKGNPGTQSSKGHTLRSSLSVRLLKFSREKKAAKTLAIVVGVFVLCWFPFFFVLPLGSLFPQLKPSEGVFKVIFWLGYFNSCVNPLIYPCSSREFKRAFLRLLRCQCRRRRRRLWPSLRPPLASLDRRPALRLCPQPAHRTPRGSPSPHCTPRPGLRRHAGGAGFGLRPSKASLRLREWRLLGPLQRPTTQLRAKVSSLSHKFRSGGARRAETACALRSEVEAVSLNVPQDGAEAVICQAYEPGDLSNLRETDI
Alpha-1 adrenergic receptor (Mus musculus), sequence (P97717 whole entry, looked up): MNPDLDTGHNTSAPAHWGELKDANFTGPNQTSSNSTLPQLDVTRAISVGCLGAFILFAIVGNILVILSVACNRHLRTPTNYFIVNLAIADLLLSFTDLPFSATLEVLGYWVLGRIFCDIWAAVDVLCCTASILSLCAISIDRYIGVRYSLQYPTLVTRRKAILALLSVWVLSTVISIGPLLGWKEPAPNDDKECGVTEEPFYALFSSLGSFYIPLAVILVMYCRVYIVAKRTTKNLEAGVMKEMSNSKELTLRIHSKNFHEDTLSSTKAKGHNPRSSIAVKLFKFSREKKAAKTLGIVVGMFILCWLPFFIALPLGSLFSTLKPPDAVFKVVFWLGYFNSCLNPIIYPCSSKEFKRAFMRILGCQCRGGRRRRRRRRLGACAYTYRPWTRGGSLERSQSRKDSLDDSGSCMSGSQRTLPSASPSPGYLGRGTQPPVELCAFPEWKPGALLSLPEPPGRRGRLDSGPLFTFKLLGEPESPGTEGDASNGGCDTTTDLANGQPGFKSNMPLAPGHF
Alpha-1 adrenergic receptor (Mus musculus), sequence (P97718 whole entry, looked up): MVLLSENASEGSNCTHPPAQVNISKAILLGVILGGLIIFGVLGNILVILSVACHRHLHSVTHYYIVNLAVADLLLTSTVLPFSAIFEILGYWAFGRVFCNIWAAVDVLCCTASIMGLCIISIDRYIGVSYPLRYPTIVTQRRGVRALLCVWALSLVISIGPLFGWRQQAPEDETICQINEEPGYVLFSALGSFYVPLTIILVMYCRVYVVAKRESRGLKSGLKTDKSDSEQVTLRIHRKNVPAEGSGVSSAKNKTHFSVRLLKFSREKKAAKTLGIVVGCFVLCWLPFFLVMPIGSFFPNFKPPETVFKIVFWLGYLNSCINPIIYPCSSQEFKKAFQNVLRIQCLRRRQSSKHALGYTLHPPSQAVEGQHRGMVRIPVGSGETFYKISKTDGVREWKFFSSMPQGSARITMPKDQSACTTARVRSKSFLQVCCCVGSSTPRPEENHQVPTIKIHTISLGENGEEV
D(1A) dopamine receptor (Mus musculus), sequence (Q61616 whole entry): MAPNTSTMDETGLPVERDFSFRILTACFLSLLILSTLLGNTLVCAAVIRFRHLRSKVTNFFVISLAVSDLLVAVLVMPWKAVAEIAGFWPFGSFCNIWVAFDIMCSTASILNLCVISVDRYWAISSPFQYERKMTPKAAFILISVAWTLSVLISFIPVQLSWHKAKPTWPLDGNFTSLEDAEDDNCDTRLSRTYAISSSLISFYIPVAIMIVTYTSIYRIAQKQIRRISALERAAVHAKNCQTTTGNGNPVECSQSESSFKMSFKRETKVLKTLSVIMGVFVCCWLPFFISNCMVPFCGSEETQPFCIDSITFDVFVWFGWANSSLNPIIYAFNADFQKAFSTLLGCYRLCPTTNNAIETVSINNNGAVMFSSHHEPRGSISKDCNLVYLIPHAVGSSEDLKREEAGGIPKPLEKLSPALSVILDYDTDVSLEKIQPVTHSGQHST
D(2) dopamine receptor (Mus musculus), sequence (P61168 whole entry): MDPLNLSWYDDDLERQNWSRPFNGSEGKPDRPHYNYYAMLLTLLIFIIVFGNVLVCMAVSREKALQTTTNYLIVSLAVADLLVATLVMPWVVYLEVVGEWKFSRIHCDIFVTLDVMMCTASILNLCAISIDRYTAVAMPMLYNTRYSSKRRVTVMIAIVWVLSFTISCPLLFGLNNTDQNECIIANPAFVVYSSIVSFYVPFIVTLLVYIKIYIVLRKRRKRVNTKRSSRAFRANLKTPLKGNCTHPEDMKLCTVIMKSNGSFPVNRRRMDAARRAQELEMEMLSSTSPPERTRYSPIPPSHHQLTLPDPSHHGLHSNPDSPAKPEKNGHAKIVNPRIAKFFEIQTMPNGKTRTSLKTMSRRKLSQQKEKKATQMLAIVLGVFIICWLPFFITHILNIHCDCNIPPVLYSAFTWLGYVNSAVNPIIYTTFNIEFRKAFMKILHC
Sigma non-opioid intracellular receptor 1 (Mus musculus), sequence (O55242 whole entry): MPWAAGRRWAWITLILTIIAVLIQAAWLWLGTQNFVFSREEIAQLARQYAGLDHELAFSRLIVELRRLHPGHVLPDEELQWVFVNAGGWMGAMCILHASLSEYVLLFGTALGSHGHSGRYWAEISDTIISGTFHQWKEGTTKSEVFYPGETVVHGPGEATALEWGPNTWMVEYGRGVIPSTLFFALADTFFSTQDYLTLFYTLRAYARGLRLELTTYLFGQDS
Histamine H1 receptor (Mus musculus), sequence (P70174 whole entry): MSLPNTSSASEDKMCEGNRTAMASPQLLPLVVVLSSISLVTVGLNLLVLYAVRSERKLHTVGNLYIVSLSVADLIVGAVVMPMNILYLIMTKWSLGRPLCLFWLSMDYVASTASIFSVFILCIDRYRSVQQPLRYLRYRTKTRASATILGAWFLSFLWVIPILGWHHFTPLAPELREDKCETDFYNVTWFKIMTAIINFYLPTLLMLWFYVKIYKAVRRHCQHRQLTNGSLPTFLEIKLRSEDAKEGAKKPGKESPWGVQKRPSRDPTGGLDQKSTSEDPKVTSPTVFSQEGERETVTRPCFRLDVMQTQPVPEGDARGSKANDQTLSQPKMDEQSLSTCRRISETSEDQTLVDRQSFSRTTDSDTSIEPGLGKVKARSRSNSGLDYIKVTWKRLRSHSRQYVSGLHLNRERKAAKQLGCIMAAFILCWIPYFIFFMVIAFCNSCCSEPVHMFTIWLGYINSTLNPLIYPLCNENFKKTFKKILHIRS
Opioid receptor (Mus musculus), sequence (P32300 whole entry, looked up): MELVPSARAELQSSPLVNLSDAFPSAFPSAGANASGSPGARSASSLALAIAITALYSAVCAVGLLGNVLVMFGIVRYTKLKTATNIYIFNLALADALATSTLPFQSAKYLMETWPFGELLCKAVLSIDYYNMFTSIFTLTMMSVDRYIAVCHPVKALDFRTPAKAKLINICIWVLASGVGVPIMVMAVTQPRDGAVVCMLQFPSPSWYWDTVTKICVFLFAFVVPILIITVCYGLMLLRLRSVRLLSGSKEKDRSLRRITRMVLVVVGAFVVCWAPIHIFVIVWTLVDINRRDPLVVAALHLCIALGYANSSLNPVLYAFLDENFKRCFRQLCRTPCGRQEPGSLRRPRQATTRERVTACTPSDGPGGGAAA
Opioid receptor (Mus musculus), sequence (P33534 whole entry, looked up): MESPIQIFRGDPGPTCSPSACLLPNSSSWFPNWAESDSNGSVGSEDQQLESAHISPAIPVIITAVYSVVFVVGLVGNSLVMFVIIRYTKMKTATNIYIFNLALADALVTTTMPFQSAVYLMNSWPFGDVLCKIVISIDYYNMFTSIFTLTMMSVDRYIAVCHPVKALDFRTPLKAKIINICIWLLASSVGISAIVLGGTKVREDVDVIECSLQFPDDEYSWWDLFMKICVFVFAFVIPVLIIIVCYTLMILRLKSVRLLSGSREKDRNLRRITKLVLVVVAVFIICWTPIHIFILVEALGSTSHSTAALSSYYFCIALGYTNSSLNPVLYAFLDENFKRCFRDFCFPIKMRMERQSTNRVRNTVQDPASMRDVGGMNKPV
Opioid receptor (Mus musculus), sequence (P42866 whole entry, looked up): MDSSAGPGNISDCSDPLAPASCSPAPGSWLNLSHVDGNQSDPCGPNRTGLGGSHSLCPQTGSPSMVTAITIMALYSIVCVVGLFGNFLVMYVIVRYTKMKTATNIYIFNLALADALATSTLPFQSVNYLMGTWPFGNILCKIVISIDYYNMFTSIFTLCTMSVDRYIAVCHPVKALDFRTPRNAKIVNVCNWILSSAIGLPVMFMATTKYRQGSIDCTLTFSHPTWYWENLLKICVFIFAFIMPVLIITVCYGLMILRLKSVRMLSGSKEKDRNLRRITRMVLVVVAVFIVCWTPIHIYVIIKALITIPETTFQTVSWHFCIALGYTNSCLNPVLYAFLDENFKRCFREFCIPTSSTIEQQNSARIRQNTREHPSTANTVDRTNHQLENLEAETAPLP

CCOC1(OCC)C2c3cccc(OC)c3C([n+]3ccccc32)C1(C)C (configuration not stated) showed a Ki (Glutamate NMDA receptor [1]) of 1840 nM.

In the case of c1ccc(C2(N3CCCCC3)CCCCC2)cc1 [PHENCYCLIDINE], the Ki (Glutamate NMDA receptor [1]) is reported as 38 nM.

For CCOC1(OCC)C2c3cccc(C)c3C([n+]3ccccc32)C1(C)C (configuration not stated), the Ki (Glutamate NMDA receptor [1]) was 455 nM.

With CCOC1(OCC)C2c3cc([N+](=O)[O-])ccc3C([n+]3ccccc32)C1(C)C.[O-][Cl+3]([O-])([O-])[O-] (configuration not stated) the Ki (Glutamate NMDA receptor [1]) was 2760 nM and the IC50 (Mus musculus [2]) was 15300 nM.

CCOC1(OCC)C2c3c(Br)cccc3C([n+]3ccccc32)C1(C)C.[O-][Cl+3]([O-])([O-])[O-] (configuration not stated) gave a Ki (Glutamate NMDA receptor [1]) of 132 nM and an IC50 (Mus musculus [3]; Mus musculus) of 1040 nM.

For CCOC1(OCC)C2c3c(OC)ccc(OC)c3C([n+]3ccccc32)C1(C)C (configuration not stated), the Ki (Glutamate NMDA receptor [1]) was over 10000 nM.

Work on CCOC1(OCC)C2c3ccccc3C([n+]3ccccc32)C1(C)C (racemic) [listing 1 of 2 here] yielded a Ratio [4] of over 384 CC/OC.

CC1(C)C2c3ccccc3C(c3cccc[n+]32)C12OCCO2 (configuration not stated) gave a Ki (Glutamate NMDA receptor [1]) of 3460 nM.

For CCOC1(OCC)C2c3ccccc3C([n+]3ccccc32)C1(C)C (racemic) [listing 2 of 2 here], the Ki (Glutamate NMDA receptor [1]) was 8 nM and the IC50 (Mus musculus [5]) was 260 nM.

Compound CCOC1(OCC)C2c3ccccc3C([n+]3ccccc32)C1(OCC)OCC (configuration not stated) has a Ki (Glutamate NMDA receptor [1]) of 4990 nM.

With CC1(C)C2c3ccccc3C(c3cccc[n+]32)C12OCCCO2 (configuration not stated) the Ki (Glutamate NMDA receptor [1]) was 2900 nM.

CCOC1(OCC)C2c3c(C)cccc3C([n+]3ccccc32)C1(C)C (configuration not stated) gave a Ki (Glutamate NMDA receptor [1]) of 46 nM.

CCOC1(OCC)C2c3ccccc3C([n+]3ccccc32)C1(C)C (single isomer, unassigned; (+)) [listing 1 of 2 here] gave an inhibition [6] of 7%, an inhibition [7] of 51% and an inhibition [8] of 55%. For the same compound, the inhibition [9] was 14%, the inhibition [10] was 4% and the inhibition [11] was 1%. It also gave an inhibition [12] of 53%, an inhibition [13] of 20% and an inhibition [14] of 52%. For the same compound, the inhibition [15] was 31%, the inhibition [16] was 73% and the inhibition (Mus musculus [17]) was 12%.

For CCOC1C2c3ccccc3C([n+]3ccccc32)C1(C)C (stereo in doubt; 7b), the Ki (Glutamate NMDA receptor [1]) was 1880 nM.

Compound CCOC1(OCC)C2c3c(O)cccc3C([n+]3ccccc32)C1(C)C (configuration not stated) has a Ki (Glutamate NMDA receptor [1]) of 8 nM.

In the case of CCOC1(OCC)C2c3cc(OC)ccc3C([n+]3ccccc32)C1(C)C (configuration not stated), the Ki (Glutamate NMDA receptor [1]) is reported as 4 nM and the IC50 (Mus musculus [3]; Mus musculus) is reported as 157 nM.

For CCOC1(OCC)C2c3cc(C(F)(F)F)ccc3C([n+]3ccccc32)C1(C)C (configuration not stated), the Ki (Glutamate NMDA receptor [1]) was 401 nM.

Compound CCOC1(OCC)C2c3c(OC(C)C)cccc3C([n+]3ccccc32)C1(C)C (configuration not stated) has a Ki (Glutamate NMDA receptor [1]) of 48 nM.

For CCOC1(OCC)C2c3ccccc3C(C1C)[n+]1ccccc12.[O-][Cl+3]([O-])([O-])[O-] (stereo in doubt; 1b), the Ki (Glutamate NMDA receptor [1]) was 34 nM and the IC50 (Mus musculus [3]) was 1160 nM.

With CCOC1(OCC)C2c3cc(Cl)ccc3C([n+]3ccccc32)C1(C)C (configuration not stated) the Ki (Glutamate NMDA receptor [1]) was 12 nM.

CCOC1C2c3ccccc3C([n+]3ccccc32)C1(C)C (stereo in doubt; 7a) gave a Ki (Glutamate NMDA receptor [1]) of 465 nM.

With CCOC1(OCC)C2c3ccccc3C([n+]3ccccc32)C1(C)C (single isomer, unassigned; (+)) [listing 2 of 2 here] the Ki (Glutamate NMDA receptor [1]) was 11 nM and the IC50 (Mus musculus [3]; Mus musculus) was 50 nM.

In the case of CCOC1(OCC)C2c3c(OC)cccc3C([n+]3ccccc32)C1(C)C (configuration not stated), the Ki (Glutamate NMDA receptor [1]) is reported as 13 nM and the IC50 (Mus musculus [3]; Mus musculus) is reported as 22 nM.

In the case of CC1(C)C(=O)C2c3ccccc3C1[n+]1ccccc12 (configuration not stated), the Ki (Glutamate NMDA receptor [1]) is reported as over 10000 nM.

For CCOC1(OCC)C2c3cc(Br)ccc3C([n+]3ccccc32)C1(C)C.[O-][Cl+3]([O-])([O-])[O-] (configuration not stated), the Ki (Glutamate NMDA receptor [1]) was 52 nM and the IC50 (Mus musculus [3]; Mus musculus) was 173 nM.

Work on CCOC1(OCC)CC2c3ccccc3C1c1cccc[n+]12 (configuration not stated) yielded a Ki (Glutamate NMDA receptor [1]) of 3800 nM and an IC50 (Mus musculus [3]; Mus musculus) of 95000 nM.

CCOC1(OCC)C2c3ccccc3C(C1C)[n+]1ccccc12.[O-][Cl+3]([O-])([O-])[O-] (stereo in doubt; 1a) showed a Ki (Glutamate NMDA receptor [18]) of 115 nM and an IC50 (Mus musculus [3]; Mus musculus) of 810 nM.

For COC1(OC)C2c3ccccc3C([n+]3ccccc32)C1(C)C (configuration not stated), the Ki (Glutamate NMDA receptor [1]) was 103 nM.

With CCOC1(OCC)C2c3ccccc3C([n+]3ccccc32)C1(CC)CC (configuration not stated) the Ki (Glutamate NMDA receptor [1]) was 11 nM.

With CCOC1(OCC)C2(C)c3ccccc3C([n+]3ccccc32)C1(C)C.[O-][Cl+3]([O-])([O-])[O-] (configuration not stated) the Ki (Glutamate NMDA receptor [1]) was 11 nM and the IC50 (Mus musculus [3]; Mus musculus) was 32 nM.

For C[C@]12N[C@H](Cc3ccccc31)c1ccccc12 [DIZOCILPINE MALEATE], the IC50 (Mus musculus [19]) was 5.8 nM.

With CCOC1(OCC)C2c3ccccc3C([n+]3ccccc32)C1(C)C (single isomer, unassigned; (-)) [listing 1 of 2 here] the inhibition [20] was 1%, the inhibition [7] was 23% and the inhibition [8] was 0%. The inhibition [10] was 3%, the inhibition [11] was 3% and the inhibition [12] was 50%. It also gave an inhibition [13] of 9%, an inhibition [14] of 32% and an inhibition [15] of 21%. For the same compound, the inhibition [16] was 51% and the inhibition (Mus musculus [17]) was 11%.

In the case of CCOC1(OCC)C2c3ccccc3C([n+]3c(C)cccc32)C1(C)C (configuration not stated), the Ki (Glutamate NMDA receptor [1]) is reported as 314 nM.

For CCCOC1(OCCC)C2c3ccccc3C([n+]3ccccc32)C1(C)C.[O-][Cl+3]([O-])([O-])[O-] (configuration not stated), the Ki (Glutamate NMDA receptor [1]) was 12 nM and the IC50 (Mus musculus [3]; Mus musculus) was 85 nM.

In the case of CCOC1(OCC)C2c3ccccc3C([n+]3ccccc32)C1(C)C (single isomer, unassigned; (-)) [listing 2 of 2 here], the Ki (Glutamate NMDA receptor [1]) is reported as 4 nM and the IC50 (Mus musculus [3]) is reported as 26 nM.

Work on CCOC1(OCC)C2c3ccccc3C([n+]3cccc(OC)c32)C1(C)C (configuration not stated) yielded a Ki (Glutamate NMDA receptor [1]) of 26 nM.

CCOC1(OCC)C2c3c(OC(C)=O)cccc3C([n+]3ccccc32)C1(C)C (configuration not stated) showed a Ki (Glutamate NMDA receptor [1]) of 26 nM.

Work on CCOC1(OCC)C2c3ccc(OC)cc3C([n+]3ccccc32)C1(C)C (configuration not stated) yielded a Ki (Glutamate NMDA receptor [1]) of 123 nM.
